Measurements from publication PMC6884402 (ACS infectious diseases, 2018).
Entries after “also recorded” stand apart in the source; their conditions may differ.

How the values were obtained:
[1] = tested on: virulent Type I RH strain of T. gondii that expresses luciferase; experiment: In vivo efficacy against acute toxoplasmosis in mice; set-up: species or system Toxoplasma gondii; conditions: 5 mg/kg orally for 5 days; for luminescence from infection: at day 13 / prior to euthanasia; for survival of infected mice: CF-1 mice, 4 per group
human cyt bc1 = conditions: cited from earlier work
S. cerevisiae cyt bc1 = conditions: cited from earlier work
[2] = tested on: T. gondii RH strain with T222P substitution in the cyt b Qi site; experiment: T. gondii T222P strain proliferation assay; assay type: cell-based, Toxoplasma gondii
Procedure, shortened: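 Compounds were DMSO-diluted (≤0.5% final) over human foreskin fibroblast monolayers. Wild-type or Thr222Pro RH tachyzoites (4000/well) expressing gfp and β-galactosidase were added; the mutant came from chemical mutagenesis plus selection. After 72 h at 37°C, 5% CO2, cells were lysed and chlorophenol red β-galactopyranoside added for 4 h, read spectrophotometrically. Each run ≥3 times in quadruplicate. Resistance is the T222P/wild-type EC50 ratio.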

[3] = tested on: P. falciparum Dd2 strain with I22L substitution in cytochrome b; experiment: P. falciparum I22L strain proliferation assay; assay type: cell-based, Plasmodium falciparum
Procedure, shortened: (§1)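 Dd2 or I22L clone (I22L selected from Dd2 under quinolone pressure) blood stages in 2-fold dilution series, in triplicate. Final hematocrit 2% (v/v), starting parasitemia 0.2%. Incubated 72 h at 37°C under 5% CO2/5% O2/90% N2. SYBR Green I dye-detergent added for 1 h at room temperature in the dark, then fluorescence read. EC50 is the mean of ≥3 experiments. […]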

Plasmodium = conditions: single dose of 1 mg/kg; cited from earlier work
[4] = rats, orally at 5 mk/kg; cited from earlier work
[5] = cited from earlier work
N. caninum = conditions: 10mg/kg dose; cited from earlier work
[6] = tested on: RH strain of T. gondii expressing β-galactosidase (wild type cyt b); experiment: 72h T. gondii tachyzoite proliferation assay; assay type: cell-based; conditions: Toxoplasma gondii, read-out: T. gondii EC50
Dd2 P. falciparum strain = experiment: 72h P. falciparum blood stage proliferation assay; assay type: cell-based; conditions: Plasmodium falciparum, DD2, 72 h, read-out: Dd2 EC50 (P. falciparum)
Procedure, shortened: as §1

For `O=C1C(O)=C([C@H]2CC[C@H](c3ccc(Cl)cc3)CC2)C(=O)c2ccccc21` [ATV, Atovaquone, reference compound], the “T. gondii DNA in brain (quantitative real-time PCR)” value (“T. gondii DNA in brain” for short) [1] was “developed both systemic and brain infection”, the “T. gondii DNA in spleen (quantitative real-time PCR)” value (“T. gondii DNA in spleen” for short) [1] was “developed both systemic and brain infection” and the luminescence from infection [1] was “detectable in the 2 surviving mice”. For the same compound, the “activity against human cyt bc1” value (human cyt bc1) was “has activity”.

For `Cc1[nH]c2ccccc2c(=O)c1-c1ccc(Oc2ccc(OC(F)(F)F)cc2)cc1` [Compound 1B], the “activity against human cyt bc1” value (human cyt bc1) is listed as “has activity” and the “activity against yeast (S. cerevisiae) cyt bc1” value (“activity against yeast” below) (S. cerevisiae cyt bc1) is listed as “has activity”.

In the case of `COc1ccc2c(=O)c(-c3ccc(Oc4ccc(OC(F)(F)F)cc4)cc3)c(C)[nH]c2c1` [Compound 2B], the “resistance caused by T222P substitution in T. gondii” value (“resistance caused … in T. gondii” for short) [2] is given as “causes resistance”, the “activity against human cyt bc1” value (human cyt bc1) is given as “do not inhibit” and the “activity against yeast” value (S. cerevisiae cyt bc1) is given as “do not inhibit”.

With `COc1cc2[nH]c(C)c(-c3ccc(Oc4ccc(OC(F)(F)F)cc4)cc3)c(=O)c2cc1F` [Compound 3B] the “resistance caused … in T. gondii” value [2] was “causes resistance”, the “T. gondii DNA in brain” value [1] was “evidence of brain infection by PCR that was similar to controls” and the luminescence from infection [1] was 3 of 4 mice did not have luminescence. For the same compound, the “T. gondii DNA in brain” value ([1]; listed as ELQ-316) was “had T. gondii infection in brain tissue”, the “T. gondii DNA in spleen” value ([1]; listed as ELQ-316) was “not detected above the limits of detection in the spleen of 3 of 4 mice” and the “activity against human cyt bc1” value (human cyt bc1) was “do not inhibit”. The “activity against yeast” value (S. cerevisiae cyt bc1) was “do not inhibit”.

For `COc1cc2[nH]c(C)c(-c3ccc(Oc4ccc(OC(F)(F)F)cc4)cc3)c(=O)c2cc1Cl` [Compound 4B], the “resistance caused … in T. gondii” value [2] is listed as “causes resistance”, the “activity against human cyt bc1” value (human cyt bc1) is listed as “do not inhibit” and the “activity against yeast” value (S. cerevisiae cyt bc1) is listed as “do not inhibit”. The “resistance caused by I22L substitution in P. falciparum” value [3] was “causes resistance”.

For `Cc1[nH]c2cc(F)cc(F)c2c(=O)c1-c1ccc(Oc2ccc(OC(F)(F)F)cc2)cc1` [Compound 8B], the “efficacy in a mouse model of malaria” value (Plasmodium) is listed as “curative”, the maximum concentration [4] is listed as 71.2 ng/mL and the “toxicity in general cell assays and in vivo efficacy studies” value [5] is listed as “toxicity was not observed”. The “efficacy against N. caninum infection” value (N. caninum) was “effective in reducing infection”, the “T. gondii DNA in brain” value [1] was “not detected” and the “T. gondii DNA in spleen” value [1] was “not detected”. The “survival of infected mice” value [1] was “survived until day 32; also recorded: all mice survived”, the “survival of infected mice” value ([1]; listed as ELQ-400) was “alive at the completion of the experiment” and the “T. gondii DNA in brain” value ([1]; listed as ELQ-400) was “did not have infection detectable by PCR”. For the same compound, the “T. gondii DNA in spleen” value ([1]; listed as ELQ-400) was “none of the mice”, the “activity against human cyt bc1” value (human cyt bc1) was “has activity” and the “site of inhibition in S. cerevisiae cyt b” value (S. cerevisiae cyt bc1) was “inhibit both the Qo and Qi site”.

`CCCCCCCCCCCc1c(C)[nH]c2cc(OC)ccc2c1=O` [Compound 2C, 7-methoxy-2-methyl-3-undecylquinolin-4(1H)-one] gave an EC50 [6] of 0.37 nM and an EC50 (Dd2 P. falciparum strain) of 1.8 nM.
